Active and inactive are the calls of the source. The calls are words filed in the database; no cut-off is given here.
Experiments:
[1] = system: DLD-1; assay: Reduction of proliferation in human DLD1 cells at 2.5 uM by ATP-based assay; format: functional, cell-based
Summary of the method: (§1)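 Parental DLD1 and two independent MET-KD clones seeded at equal density in 96-well plates and given 2.5 μM inhibitor. Cell number measured as ATP-based luminescence (RLU). Mean of triplicates ± SD.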

[2] = system: DLD-1; assay: Reduction of proliferation in human DLD1 KD2 cell carrying inactive MET kinase at 2.5 uM by ATP-based assay; format: functional; summary of the method: as §1
[3] = target: Mitogen-activated protein kinase 14 (Homo sapiens) (UniProt Q16539); assay: Inhibition of human p38-alpha phosphorylation in DLD1 KD cells carrying inactive MET kinase at 2.5 uM; format: cell-based
Summary of the method: (§2)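 Parental or MET-KD DLD1 cells held 16 h with or without 2.5 μM inhibitor, then lysed. Phosphorylation read on a human phospho-MAPK antibody array following the kit instructions. Dot signals quantified by densitometry and normalized to untreated WT DLD1 cells (set to 1). Significance by two-tailed Student's t test against WT untreated cells.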

[4] = system: DLD-1; assay: Inhibition of human MSK phosphorylation in DLD1 cells at 2.5 uM; format: cell-based; summary of the method: as §2
[5] = system: DLD1 KD; assay: Inhibition of human MSK phosphorylation in DLD1 KD cells carrying inactive MET kinase at 2.5 uM; format: cell-based; summary of the method: as §2
[6] = target: T1, c-Jun N-terminal kinase, JNK (Homo sapiens) (UniProt P45983+P53779+P45984); assay: Inhibition of human JNK phosphorylation in DLD1 KD cells carrying kinase inactive MET at 2.5 uM; format: cell-based; summary of the method: as §2
[7] = system: DLD-1; assay: Inhibition of human p70s6K phosphorylation in DLD1 cells at 2.5 uM; format: cell-based; summary of the method: as §2
[8] = target: Mitogen-activated protein kinase 14 (Homo sapiens) (UniProt Q16539); assay: Inhibition of human p38-alpha phosphorylation in DLD1 cells at 2.5 uM; format: cell-based; details: DLD-1; summary of the method: as §2
[9] = target: T1, c-Jun N-terminal kinase, JNK (Homo sapiens); assay: Inhibition of human JNK phosphorylation in DLD1 cells at 2.5 uM; format: cell-based; details: DLD-1; summary of the method: as §2
[10] = system: DLD-1; assay: Reduction of proliferation in human DLD1 KD1 cell carrying inactive MET kinase at 2.5 uM by ATP-based assay; format: functional; summary of the method: as §1
[11] = system: DLD1 KD; assay: Inhibition of human p70s6K phosphorylation in DLD1 KD cells carrying inactive MET kinase at 2.5 uM; format: cell-based; summary of the method: as §2

Sequence of Mitogen-activated protein kinase 14 (Homo sapiens) (Q16539 whole entry): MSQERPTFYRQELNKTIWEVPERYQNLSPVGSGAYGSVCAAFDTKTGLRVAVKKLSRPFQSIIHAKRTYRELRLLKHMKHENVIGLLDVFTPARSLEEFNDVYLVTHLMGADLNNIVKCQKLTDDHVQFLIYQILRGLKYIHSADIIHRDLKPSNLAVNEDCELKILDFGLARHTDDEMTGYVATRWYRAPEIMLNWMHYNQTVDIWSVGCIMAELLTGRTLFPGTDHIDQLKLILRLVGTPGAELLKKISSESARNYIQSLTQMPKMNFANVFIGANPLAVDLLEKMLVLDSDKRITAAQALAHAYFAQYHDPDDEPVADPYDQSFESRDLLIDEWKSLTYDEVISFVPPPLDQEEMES

Activity [3]: Active
Activity [6]: Active
Activity [8]: Active
Activity [9]: Active
Structure (SMILES): Cc1[nH]c(/C=C2\C(=O)Nc3ccc(S(=O)(=O)N(C)c4cccc(Cl)c4)cc32)c(C)c1C(=O)N1CCN(C)CC1
Activity [1]: Active
Activity [2]: Active
Activity [4]: Active
Activity [5]: Active
Activity [7]: Active
Activity [10]: Active
Activity [11]: Active

From ChEMBL document CHEMBL1145523, “Genetic targeting of the kinase activity of the Met receptor in cancer cells” (Proc Natl Acad Sci U S A, 2007)
